Results published in ChEMBL document CHEMBL2440035, “Azetidines and spiro azetidines as novel P2 units in hepatitis C virus NS3 protease inhibitors” (Bioorg Med Chem Lett, 2013).

How the values were obtained:
Hepatitis C virus [1] = assay: Inhibition of Hepatitis C virus genotype 1b NS3/4A protease D168V mutant; set-up: species or system Hepatitis C virus subtype 1b
In short: (§1)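 Panel of genotype 1b NS3 protease enzymes (wild type and mutants). IC50 and IC90 are averages ± standard error from 2 independent assays. Fold change versus wild type given in parentheses.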

Hepatitis C virus [2] = assay: Ratio of EC50 for Hepatitis C virus genotype 1b NS3/4A protease D168A mutant to EC50 Hepatitis C virus genotype 1b wild type NS3/4A protease; set-up: species or system Hepatitis C virus subtype 1b
In short: (§2)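 Genotype 1b NS3 protease enzyme panel: wild type plus resistance mutants A156T, R155K, D168V, V36M, A156S, V170A and D168A. […] Resistance is expressed as the fold increase of each mutant's value over the wild-type value.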

Hepatitis C virus [3] = assay: Ratio of EC90 for Hepatitis C virus genotype 1b NS3/4A protease D168A mutant to EC90 Hepatitis C virus genotype 1b wild type NS3/4A protease; set-up: species or system Hepatitis C virus subtype 1b; in short: as §2
[4] = molecular target: T1, Neutrophil elastase (Homo sapiens) (UniProt P08246); assay: (§3) Inhibition of human neutrophil elastase
T1 sequence (whole entry): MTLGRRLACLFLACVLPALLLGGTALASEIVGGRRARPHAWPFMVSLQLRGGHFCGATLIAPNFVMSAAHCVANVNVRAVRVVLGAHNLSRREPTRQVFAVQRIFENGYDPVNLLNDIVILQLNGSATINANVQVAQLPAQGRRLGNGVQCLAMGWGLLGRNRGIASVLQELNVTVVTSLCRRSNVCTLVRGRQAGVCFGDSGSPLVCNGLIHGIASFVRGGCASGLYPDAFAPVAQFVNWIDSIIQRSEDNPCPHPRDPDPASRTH

Neutrophil elastase = molecular target: T2, Neutrophil elastase (Homo sapiens, UniProt P08246); assay: as §3
T2 sequence (P08246 whole entry): T1 sequence (whole entry)

Hepatitis C virus [5] = assay: Ratio of EC90 for Hepatitis C virus genotype 1b NS3/4A protease A156T mutant to EC90 Hepatitis C virus genotype 1b wild type NS3/4A protease; set-up: species or system Hepatitis C virus subtype 1b; in short: as §2
Hepatitis C virus [6] = assay: Ratio of EC50 for Hepatitis C virus genotype 1b NS3/4A protease V36M mutant to EC50 Hepatitis C virus genotype 1b wild type NS3/4A protease; set-up: species or system Hepatitis C virus subtype 1b; in short: as §2
Hepatitis C virus [7] = assay: Inhibition of Hepatitis C virus genotype 1b NS3/4A protease A156S mutant; set-up: species or system Hepatitis C virus subtype 1b; in short: as §1
Hepatitis C virus [8] = assay: Ratio of EC50 for Hepatitis C virus genotype 1b NS3/4A protease A156T mutant to EC50 Hepatitis C virus genotype 1b wild type NS3/4A protease; set-up: species or system Hepatitis C virus subtype 1b; in short: as §2
Hepatitis C virus [9] = assay: Inhibition of Hepatitis C virus genotype 1b NS3/4A protease R155K mutant; set-up: species or system Hepatitis C virus subtype 1b; in short: as §1
Hepatitis C virus [10] = assay: Inhibition of Hepatitis C virus genotype 1b NS3/4A protease V170A mutant; set-up: species or system Hepatitis C virus subtype 1b; in short: as §1
Hepatitis C virus [11] = assay: Inhibition of Hepatitis C virus genotype 1b NS3/4A protease D168A mutant; set-up: species or system Hepatitis C virus subtype 1b; in short: as §1
Hepatitis C virus [12] = assay: Inhibition of Hepatitis C virus genotype 1b NS3/4A protease V36M mutant; set-up: species or system Hepatitis C virus subtype 1b; in short: as §1
Cathepsin S = Cathepsin S (Homo sapiens, UniProt P25774); assay: Inhibition of human cathepsin S
Hepatitis C virus [13] = assay: Ratio of EC90 for Hepatitis C virus genotype 1b NS3/4A protease V36M mutant to EC90 Hepatitis C virus genotype 1b wild type NS3/4A protease; set-up: species or system Hepatitis C virus subtype 1b; in short: as §2
Hepatitis C virus [14] = assay: Ratio of EC90 for Hepatitis C virus genotype 1b NS3/4A protease D168V mutant to EC90 Hepatitis C virus genotype 1b wild type NS3/4A protease; set-up: species or system Hepatitis C virus subtype 1b; in short: as §2
Hepatitis C virus [15] = assay: Ratio of EC50 for Hepatitis C virus genotype 1b NS3/4A protease V170A mutant to EC50 Hepatitis C virus genotype 1b wild type NS3/4A protease; set-up: species or system Hepatitis C virus subtype 1b; in short: as §2
Hepatitis C virus [16] = assay: Inhibition of Hepatitis C virus genotype 1b wild type NS3/4A protease; set-up: species or system Hepatitis C virus subtype 1b; in short: as §1
Hepatitis C virus [17] = assay: Inhibition of Hepatitis C virus genotype 1b NS3/4A protease A156T mutant; set-up: species or system Hepatitis C virus subtype 1b; in short: as §1
Prothrombin = Prothrombin (Homo sapiens, UniProt P00734); assay: Inhibition of human thrombin
Hepatitis C virus [18] = assay: Ratio of EC90 for Hepatitis C virus genotype 1b NS3/4A protease A156S mutant to EC90 Hepatitis C virus genotype 1b wild type NS3/4A protease; set-up: species or system Hepatitis C virus subtype 1b; in short: as §2
Plasminogen = Plasminogen (Homo sapiens, UniProt P00747); assay: Inhibition of human plasmin
Plasminogen, sequence (P00747 97-580 limits assumed): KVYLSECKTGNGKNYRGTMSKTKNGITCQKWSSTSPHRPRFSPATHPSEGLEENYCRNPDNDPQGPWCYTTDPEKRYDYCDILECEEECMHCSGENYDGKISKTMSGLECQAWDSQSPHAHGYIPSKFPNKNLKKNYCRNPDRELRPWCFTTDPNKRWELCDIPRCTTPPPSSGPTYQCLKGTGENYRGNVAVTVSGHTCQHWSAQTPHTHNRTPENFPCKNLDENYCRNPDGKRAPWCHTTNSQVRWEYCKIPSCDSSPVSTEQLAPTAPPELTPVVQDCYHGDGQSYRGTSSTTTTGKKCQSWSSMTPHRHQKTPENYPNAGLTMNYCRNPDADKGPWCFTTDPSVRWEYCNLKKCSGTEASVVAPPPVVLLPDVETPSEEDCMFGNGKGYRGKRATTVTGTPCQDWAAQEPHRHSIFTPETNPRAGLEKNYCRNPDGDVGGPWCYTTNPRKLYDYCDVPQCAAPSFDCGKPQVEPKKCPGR
Plasminogen, sequence (P00747 581-810 limits assumed): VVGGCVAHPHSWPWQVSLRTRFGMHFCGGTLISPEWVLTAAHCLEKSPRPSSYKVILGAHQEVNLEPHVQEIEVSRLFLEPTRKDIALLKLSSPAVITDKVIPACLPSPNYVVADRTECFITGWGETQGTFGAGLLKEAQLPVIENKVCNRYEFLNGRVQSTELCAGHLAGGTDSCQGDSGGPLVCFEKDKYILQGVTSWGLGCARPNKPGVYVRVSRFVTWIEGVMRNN

Hepatitis C virus [19] = assay: Ratio of EC90 for Hepatitis C virus genotype 1b NS3/4A protease V170A mutant to EC90 Hepatitis C virus genotype 1b wild type NS3/4A protease; set-up: species or system Hepatitis C virus subtype 1b; in short: as §2
Hepatitis C virus [20] = assay: Ratio of EC90 for Hepatitis C virus genotype 1b NS3/4A protease R155K mutant to EC90 Hepatitis C virus genotype 1b wild type NS3/4A protease; set-up: species or system Hepatitis C virus subtype 1b; in short: as §2
Huh-7 = assay: Cytotoxicity against human HuH7 cells; assay type: cell-based
In short: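 Huh7 cytotoxicity measured together with the replicon antiviral assay, by extraction and amplification of ribosomal RNA. Each concentration run in triplicate and reported as mean.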

Hepatitis C virus [21] = assay: Ratio of EC50 for Hepatitis C virus genotype 1b NS3/4A protease R155K mutant to EC50 Hepatitis C virus genotype 1b wild type NS3/4A protease; set-up: species or system Hepatitis C virus subtype 1b; in short: as §2
Hepatitis C virus [22] = assay: Antiviral activity against Hepatitis C virus infected in human HuH7 cells assessed as viral RNA replication; assay type: functional, organism-based, Hepacivirus hominis; details: Huh-7
In short: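 Subgenomic HCV replicon in Huh7 cells; inhibition of HCV RNA replication measured by extraction and amplification of HCV RNA. Each concentration run in triplicate and reported as mean; EC50 derived.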

Hepatitis C virus [23] = assay: Ratio of EC50 for Hepatitis C virus genotype 1b NS3/4A protease D168V mutant to EC50 Hepatitis C virus genotype 1b wild type NS3/4A protease; set-up: species or system Hepatitis C virus subtype 1b; in short: as §2
Hepatitis C virus [24] = assay: Ratio of EC50 for Hepatitis C virus genotype 1b NS3/4A protease A156S mutant to EC50 Hepatitis C virus genotype 1b wild type NS3/4A protease; set-up: species or system Hepatitis C virus subtype 1b; in short: as §2

| SMILES | EC50 (Hepatitis C virus [1]) [nM] | EC90 (Hepatitis C virus [1]) [nM] | Ratio EC50 (Hepatitis C virus [2]) | Ratio (Hepatitis C virus [3]) | IC90 [4] [nM] | Ratio (Hepatitis C virus [5]) | Ratio EC50 (Hepatitis C virus [6]) | EC50 (Hepatitis C virus [7]) [nM] | EC90 (Hepatitis C virus [7]) [nM] | Ratio EC50 (Hepatitis C virus [8]) | EC50 (Hepatitis C virus [9]) [nM] | EC90 (Hepatitis C virus [9]) [nM] | EC50 (Hepatitis C virus [10]) [nM] | EC90 (Hepatitis C virus [10]) [nM] | EC50 (Hepatitis C virus [11]) [nM] | EC90 (Hepatitis C virus [11]) [nM] | EC50 (Hepatitis C virus [12]) [nM] | EC90 (Hepatitis C virus [12]) [nM] | IC50 (Cathepsin S) [nM] | IC90 (Cathepsin S) [nM] | further results |
| --- | --- | --- | --- | --- | --- | --- | --- | --- | --- | --- | --- | --- | --- | --- | --- | --- | --- | --- | --- | --- | --- |
| CC[C@@H]1C[C@]1(NC(=O)[C@@H]1C[C@@H]2CN1C(=O)[C@H](C(C)(C)C)NC(=O)OCC(C)(C)CCCCc1cccc3c1CN(C3)C(=O)O2)C(=O)NS(=O)(=O)C1CC1 | > 1000 | > 1000 | 390 | 840 | > 100000 | >77 | 7.2 | < 1 | 17 | 150 | > 1000 | > 1000 | 4.6 | 10 | 2400 | 11000 | 45 | 100 | 78000 | > 100000 | IC50 (Neutrophil elastase): > 100000 nM; Ratio (Hepatitis C virus [13]): 7.8; Ratio (Hepatitis C virus [14]): >77; Ratio EC50 (Hepatitis C virus [15]): 0.7; EC50 (Hepatitis C virus [16]): 6.2 nM; EC90 (Hepatitis C virus [16]): 13 nM; EC50 (Hepatitis C virus [17]): 910 nM; EC90 (Hepatitis C virus [17]): > 1000 nM; IC50 (Prothrombin): > 100000 nM; IC90 (Prothrombin): > 100000 nM; Ratio (Hepatitis C virus [18]): 1.3; IC50 (Plasminogen): > 100000 nM; IC90 (Plasminogen): > 100000 nM; Ratio (Hepatitis C virus [19]): 0.8 |
| CCC[C@H](NC(=O)[C@@H]1[C@H]2CCC[C@H]2CN1C(=O)[C@@H](NC(=O)[C@@H](NC(=O)c1cnccn1)C1CCCCC1)C(C)(C)C)C(=O)C(=O)NC1CC1 | 80 | 740 | 1 | 0.9 | > 100000 | >130 | 8.5 | 2200 | 52000 | 780 | 800 | 8300 | 200 | 1500 | 580 | 690 | 510 | 5100 | > 100000 | > 100000 | Ratio (Hepatitis C virus [20]): 11; CC50 (Huh-7): > 10000 nM; Ratio EC50 (Hepatitis C virus [21]): 13; Ratio (Hepatitis C virus [13]): 6.5; Ratio (Hepatitis C virus [14]): 0.9; Ratio EC50 (Hepatitis C virus [15]): 3.3; EC50 (Hepatitis C virus [22]): 400 nM; EC90 (Hepatitis C virus [22]): 900 nM; Ratio EC50 (Hepatitis C virus [23]): 1.3; EC50 (Hepatitis C virus [16]): 60 nM; EC90 (Hepatitis C virus [16]): 780 nM; Ratio EC50 (Hepatitis C virus [24]): 37; EC50 (Hepatitis C virus [17]): 46000 nM; EC90 (Hepatitis C virus [17]): > 100000 nM; IC50 (Prothrombin): < 1000 nM; IC90 (Prothrombin): < 1000 nM; Ratio (Hepatitis C virus [18]): 66; IC50 (Plasminogen): 8700 nM; Ratio (Hepatitis C virus [19]): 1.9 |
